Data taken from ChEMBL document CHEMBL5576111, “N-Sulfonylphenoxazines as neuronal calcium ion channel blockers” (RSC Med Chem, 2024).

Legend:
[1] = biological target: Voltage-dependent N-type calcium channel subunit alpha-1B (Homo sapiens, UniProt Q00975); assay: Inhibition of Cav2.2 in human SH-SY5Y cells assessed as inhibition of calcium influx preincubated 300 secs followed by addition of KCL/CaCl2 and measured for 300 secs in presence of Cav1 blocker nifedipine by calcium 6 dye based calcium influx assay; assay type: cell-based
Summary of the method: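 Native Cav2.2 in SH-SY5Y neuroblastoma cells seeded at 40000/well and grown 48 h at 37 °C, 5% CO2. Calcium 6 dye loading 30 min at 37 °C in HEPES buffer pH 7.4 with 0.1% BSA and 10 µM nifedipine. Compound added for 300 s, then 90 mM KCl/5 mM CaCl2, read 300 s (ex 470-495, em 515-575 nm). Top concentration 100 µM, 3-fold dilutions, 1% DMSO; cilnidipine control; n = 3.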

[2] = Metabolic stability in rat liver microsomes assessed intrinsic clearance per mg protein at 1 uM measured up to 60 mins in presence of NADPH by LC/HRMS analysis; assay type: ADME, Microsome; settings: 1 h
[3] = Stability in Sprague-Dawley rat plasma assessed as parent compound remaining at 150 uM measured after 24 hrs at 37 degreeC by HPLC analysis; assay type: ADME, cell-free; settings: read-out: Stability

Voltage-dependent N-type calcium channel subunit alpha-1B, sequence (Q00975 whole entry): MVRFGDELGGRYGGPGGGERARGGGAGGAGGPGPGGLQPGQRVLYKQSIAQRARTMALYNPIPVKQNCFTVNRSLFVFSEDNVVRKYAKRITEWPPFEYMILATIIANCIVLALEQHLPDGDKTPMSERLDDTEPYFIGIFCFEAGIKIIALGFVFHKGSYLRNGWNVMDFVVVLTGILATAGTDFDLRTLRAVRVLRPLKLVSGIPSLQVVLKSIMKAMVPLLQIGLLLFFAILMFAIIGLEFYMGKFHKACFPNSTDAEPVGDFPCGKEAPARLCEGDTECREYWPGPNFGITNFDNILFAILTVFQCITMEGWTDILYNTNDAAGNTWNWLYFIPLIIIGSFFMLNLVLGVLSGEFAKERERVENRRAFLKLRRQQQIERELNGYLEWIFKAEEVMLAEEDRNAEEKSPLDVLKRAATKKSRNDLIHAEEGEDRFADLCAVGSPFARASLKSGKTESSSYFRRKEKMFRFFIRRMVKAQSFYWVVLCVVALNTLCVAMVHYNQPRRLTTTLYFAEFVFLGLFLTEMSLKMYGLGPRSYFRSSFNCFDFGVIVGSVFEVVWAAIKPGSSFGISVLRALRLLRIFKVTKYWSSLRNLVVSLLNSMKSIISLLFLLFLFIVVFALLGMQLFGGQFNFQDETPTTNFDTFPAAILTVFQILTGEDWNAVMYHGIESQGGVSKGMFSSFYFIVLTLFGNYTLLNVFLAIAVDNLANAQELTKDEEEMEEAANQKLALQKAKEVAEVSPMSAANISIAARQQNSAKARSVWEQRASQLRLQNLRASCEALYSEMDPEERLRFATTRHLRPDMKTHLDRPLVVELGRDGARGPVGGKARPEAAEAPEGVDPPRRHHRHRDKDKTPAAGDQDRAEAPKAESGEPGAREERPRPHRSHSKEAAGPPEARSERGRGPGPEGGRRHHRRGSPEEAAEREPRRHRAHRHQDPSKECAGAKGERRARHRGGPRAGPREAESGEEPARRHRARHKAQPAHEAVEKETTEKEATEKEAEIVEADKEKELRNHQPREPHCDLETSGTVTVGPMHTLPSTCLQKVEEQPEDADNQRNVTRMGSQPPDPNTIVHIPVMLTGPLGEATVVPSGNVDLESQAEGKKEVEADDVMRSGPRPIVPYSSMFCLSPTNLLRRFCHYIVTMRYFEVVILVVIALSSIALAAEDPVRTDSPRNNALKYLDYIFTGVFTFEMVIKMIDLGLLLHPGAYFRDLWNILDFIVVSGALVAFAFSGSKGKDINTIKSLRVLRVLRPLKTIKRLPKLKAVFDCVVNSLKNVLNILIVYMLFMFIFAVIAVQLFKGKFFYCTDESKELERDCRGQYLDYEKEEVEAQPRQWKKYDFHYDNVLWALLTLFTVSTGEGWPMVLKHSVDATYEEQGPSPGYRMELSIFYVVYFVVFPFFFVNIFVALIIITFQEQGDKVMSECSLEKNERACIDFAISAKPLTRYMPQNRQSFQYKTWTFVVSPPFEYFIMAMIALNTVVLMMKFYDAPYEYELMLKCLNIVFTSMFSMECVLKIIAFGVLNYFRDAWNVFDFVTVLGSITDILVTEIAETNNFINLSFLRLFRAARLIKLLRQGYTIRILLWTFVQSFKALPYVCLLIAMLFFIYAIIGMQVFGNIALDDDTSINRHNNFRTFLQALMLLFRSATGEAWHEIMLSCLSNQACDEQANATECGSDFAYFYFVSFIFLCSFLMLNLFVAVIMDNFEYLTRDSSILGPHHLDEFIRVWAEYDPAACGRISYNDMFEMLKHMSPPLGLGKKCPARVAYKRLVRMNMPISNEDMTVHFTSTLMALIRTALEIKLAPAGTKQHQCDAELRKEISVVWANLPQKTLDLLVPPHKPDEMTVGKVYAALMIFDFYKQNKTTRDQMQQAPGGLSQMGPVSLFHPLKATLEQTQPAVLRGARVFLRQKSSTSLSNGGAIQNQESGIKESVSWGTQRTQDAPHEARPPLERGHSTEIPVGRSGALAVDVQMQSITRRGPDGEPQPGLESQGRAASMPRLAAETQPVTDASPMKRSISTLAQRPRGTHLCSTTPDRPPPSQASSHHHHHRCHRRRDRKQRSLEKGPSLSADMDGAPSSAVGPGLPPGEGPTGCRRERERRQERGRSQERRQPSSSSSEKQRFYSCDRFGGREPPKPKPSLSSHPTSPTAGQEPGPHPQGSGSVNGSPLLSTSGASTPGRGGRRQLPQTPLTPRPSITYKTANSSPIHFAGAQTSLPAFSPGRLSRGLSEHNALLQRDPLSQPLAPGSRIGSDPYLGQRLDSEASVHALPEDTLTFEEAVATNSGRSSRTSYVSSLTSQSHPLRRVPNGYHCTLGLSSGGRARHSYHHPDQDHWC

Row | SMILES | IC50 [1] | CLint [2] | remaining at 24 h, 150 µM [3]
1 | O=S(=O)(c1ccc(NCCCN2CCOCC2)cc1)N1c2ccccc2Oc2ccccc21 | 20.8 µM | – | –
2 | O=C(O)C(F)(F)F.O=S(=O)(c1ccc(OCCCN2CCOCC2)cc1)N1c2ccccc2Oc2ccccc21 | 29 µM | 239 µL/min/mg | > 90%
3 | O=S(=O)(c1ccc(NCCCn2ccnc2)cc1)N1c2ccccc2Oc2ccccc21 | 13.7 µM | – | –
4 | CN(C)CCCOc1ccc(S(=O)(=O)N2c3ccccc3Oc3ccccc32)cc1.O=C(O)C(F)(F)F | 4.3 µM | 105 µL/min/mg | > 90%
5 | COCCCOc1ccc(S(=O)(=O)N2c3ccccc3Oc3ccccc32)cc1 | 172 µM | – | –
6 | CN(C)CCCN(C)c1ccc(S(=O)(=O)N2c3ccccc3Oc3ccccc32)cc1 | 18.7 µM | – | –
7 | O=C(O)C(F)(F)F.O=S(=O)(c1ccc(OCCCN2CCCC2)cc1)N1c2ccccc2Oc2ccccc21 | 8 µM | 83 µL/min/mg | > 90%
8 | CNCCCNc1ccc(S(=O)(=O)N2c3ccccc3Oc3ccccc32)cc1 | 10.9 µM | – | –
9 | O=S(=O)(c1ccc(NCCCN2CCCC2)cc1)N1c2ccccc2Oc2ccccc21 | 4.4 µM | – | –
10 | CNCCCOc1ccc(S(=O)(=O)N2c3ccccc3Oc3ccccc32)cc1.O=C(O)C(F)(F)F | 4.6 µM | 34 µL/min/mg | 73%
11 | CN(C)CCCNc1ccc(S(=O)(=O)N2c3ccccc3Oc3ccccc32)cc1 | 9.1 µM | – | –
12 | O=C(O)C(F)(F)F.O=S(=O)(c1ccc(OCCCn2ccnc2)cc1)N1c2ccccc2Oc2ccccc21 | 48.7 µM | 132 µL/min/mg | > 90%
13 | O=C(O)C(F)(F)F.O=S(=O)(c1ccc(OCCCN2CCCCC2)cc1)N1c2ccccc2Oc2ccccc21 | 7.6 µM | 97 µL/min/mg | > 90%
14 | O=S(=O)(c1ccc(NC2CCNCC2)cc1)N1c2ccccc2Oc2ccccc21 | 19.9 µM | – | –
15 | O=S(=O)(c1ccc(NCCCN2CCCCC2)cc1)N1c2ccccc2Oc2ccccc21 | 15.2 µM | – | –
